Laboratory results reported in ChEMBL document CHEMBL1123954, “Synthesis and antitumor activity of analogues of ifosfamide modified in the N-(2-chloroethyl) group” (J Med Chem, 1988).

Experiments:
Mus musculus [1] = test: Percentage increase in life span of L1210 leukemia implanted mice at a dose of 300 mg/kg; assay type: functional
Summary of the method: (§1)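 Female CD2F1 mice, 10–12 weeks old, inoculated ip on day 0 with 10⁵ L1210 leukemia cells. Test agent dissolved in sterile saline immediately before use and given as a single ip dose on day 1 at 0.01 mL/g body weight. Groups of 6–8 treated and 18–24 control mice, following NCI screening protocol. Read-out is % increase in life span, with survivors noted at day 60.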

Mus musculus [2] = test: Percentage increase in life span of L1210 leukemia implanted mice at a dose of 60 mg/kg; assay type: functional; summary of the method: as §1
Mus musculus [3] = test: Percentage increase in life span of L1210 leukemia implanted mice at a dose of 200 mg/kg; assay type: functional; summary of the method: as §1
Mus musculus [4] = test: Percentage increase in life span of L1210 leukemia implanted mice at a dose of 100 mg/kg; assay type: functional; summary of the method: as §1
Mus musculus [5] = test: Percentage increase in life span of L1210 leukemia implanted mice at a dose of 150 mg/kg; assay type: functional; summary of the method: as §1
Mus musculus [6] = test: Percentage increase in life span of L1210 leukemia implanted mice at a dose of 400 mg/kg; assay type: functional; summary of the method: as §1
Mus musculus [7] = organism: Mus musculus; test: Effective dose that causes 50% increase in life span of mice; assay type: functional
Summary of the method: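 In L1210-bearing mice, ip dosing was run on day 1 across 4–6 dose levels giving 15–100% ILS, with six mice per dose. ED50 (dose giving 50% ILS) was obtained per experiment by linear regression of dose against %ILS. Values are reported as mean ± SD over the number of experiments.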

[8] = Lethal dose to kill 50% of the mice after single ip injection to healthy female CD2F1 mice; assay type: toxicity, organism-based; settings: CD2F1, mouse, in vivo
Summary of the method: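 Healthy female CD2F1 mice received a single ip injection at 5–6 dose levels spanning 0–100% mortality, with 10 or 15 animals per group. Deaths were followed for 21 days. LD50 and 95% confidence limits were calculated by probit analysis.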

Mus musculus [9] = test: Percentage increase in life span of L1210 leukemia implanted mice at a dose of 120 mg/kg; assay type: functional; summary of the method: as §1
Mus musculus [10] = test: Percentage increase in life span of L1210 leukemia implanted mice at a dose of 500 mg/kg; assay type: functional; summary of the method: as §1
Mus musculus [11] = test: Percentage increase in life span of L1210 leukemia implanted mice at a dose of 30-180 mg/kg; value range is 0-12; assay type: functional; summary of the method: as §1
Mus musculus [12] = test: Percentage increase in life span of L1210 leukemia implanted mice at a dose of 15-60 mg/kg; assay type: functional; summary of the method: as §1
Mus musculus [13] = test: Percentage increase in life span of L1210 leukemia implanted mice at a dose of 30-180 mg/kg; assay type: functional; summary of the method: as §1
Mus musculus [14] = test: Percentage increase in life span of L1210 leukemia implanted mice at a dose of 80 mg/kg; assay type: functional; summary of the method: as §1
Mus musculus [15] = test: Percentage increase in life span of L1210 leukemia implanted mice at a dose of […] 50 mg/kg; assay type: functional; summary of the method: as §1
Mus musculus [16] = test: Percentage increase in life span of L1210 leukemia implanted mice at a dose of 180 mg/kg; assay type: functional; summary of the method: as §1
Mus musculus [17] = test: Percentage increase in life span of L1210 leukemia implanted mice at a dose of 600 mg/kg; assay type: functional; summary of the method: as §1

| Compound | ILS at 300 mg/kg (Mus musculus [1]) | ILS at 200 mg/kg (Mus musculus [3]) | ILS at 100 mg/kg (Mus musculus [4]) | ILS at 150 mg/kg (Mus musculus [5]) | ILS at 400 mg/kg (Mus musculus [6]) | ED50 (Mus musculus [7]) | LD50 [8] | ILS at 120 mg/kg (Mus musculus [9]) | further results |
| --- | --- | --- | --- | --- | --- | --- | --- | --- | --- |
| O=[P@@]1(NCCBr)OCCCN1CCCl | > 350% | > 550% | > 550% | > 550% | 62% | 27.7 mg/kg | 368 mg/kg |  | ILS at 60 mg/kg (Mus musculus [2]): 140% |
| O=[P@]1(NCCBr)OCCCN1CCCl | > 550% | > 550% |  | > 500% | > 550% | 66.2 mg/kg | 541 mg/kg | 114% | ILS at 500 mg/kg (Mus musculus [10]): 206% |
| O=P(OCCNP1(=O)OCCCN1CCCl)(OCc1ccccc1)OCc1ccccc1 (stereo not given) |  |  |  |  |  |  |  |  | ILS (Mus musculus [11]): 0% |
| CCOP(=O)(OCC)OCCNP1(=O)OCCCN1CCCl (stereo not given) |  |  |  |  |  |  |  |  | ILS (Mus musculus [11]): 0% |
| O=P1(NCCF)OCCCN1CCCl (stereo not given) |  | -40% | -40% |  |  |  |  |  | ILS (Mus musculus [12]): 10% |
| Cc1ccc(S(=O)(=O)OCCNP2(=O)OCCCN2CCCl)cc1 (stereo not given) |  |  |  |  |  |  |  |  | ILS (Mus musculus [13]): 13% |
| O=P1(NCCBr)OCCCN1CCCl (stereo not given) | > 550% | > 550% | > 430% | > 550% | 500% | 36.2 mg/kg | 470 mg/kg |  | ILS at 60 mg/kg (Mus musculus [2]): 88%; ILS at 80 mg/kg (Mus musculus [14]): 110%; ILS at 50 mg/kg (Mus musculus [15]): 74% |
| CC(=O)OCCNP1(=O)OCCCN1CCCl (stereo not given) |  |  |  |  |  |  |  |  | ILS (Mus musculus [13]): 13% |
| O=P1(N(CCCl)CCCl)NCCCO1 (stereo not given) [CYCLOPHOSPHAMIDE ANHYDROUS] | > 550% | > 550% |  | 89% | > 425% | 90.6 mg/kg | 445 mg/kg | 86% |  |
| O=P1(NCCCl)OCCCN1CCCl (stereo not given) [IFOSFAMIDE] | > 400% | > 350% |  | 123% | > 500% | 88.6 mg/kg | 679 mg/kg | 74% | ILS at 500 mg/kg (Mus musculus [10]): > 500%; ILS at 180 mg/kg (Mus musculus [16]): > 250%; ILS at 600 mg/kg (Mus musculus [17]): > 480% |
